Reference: ChEMBL document CHEMBL1125052, “Synthesis and in vitro LTD4 antagonist activity of bicyclic and monocyclic cyclopentylurethane and cyclopentylacetamide N-arylsulfonyl amides” (J Med Chem, 1990)

Columns and labels:
[1] = target: T1, Cysteinyl leukotriene receptor 1 (Cavia porcellus) (UniProt Q2NNR5); assay: Negative logarithm of molar dissociation constant on guinea pig trachea at Cysteinyl leukotriene D4 receptor, when LTE4 is used as agonist; type: functional
T1 sequence (whole entry): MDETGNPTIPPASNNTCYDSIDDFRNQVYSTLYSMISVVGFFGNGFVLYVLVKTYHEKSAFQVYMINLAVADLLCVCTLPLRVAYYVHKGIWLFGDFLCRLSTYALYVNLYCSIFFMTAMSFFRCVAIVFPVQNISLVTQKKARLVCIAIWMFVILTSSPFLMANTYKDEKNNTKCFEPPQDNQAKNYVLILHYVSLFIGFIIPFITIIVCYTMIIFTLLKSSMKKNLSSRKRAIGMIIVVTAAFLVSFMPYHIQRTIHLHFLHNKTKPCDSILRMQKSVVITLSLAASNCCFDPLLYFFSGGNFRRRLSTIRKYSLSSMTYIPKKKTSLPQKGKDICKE
Procedure, shortened: (§1)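 Guinea pig tracheal spirals, each trachea split into two sections for paired experiments, in 10-mL baths of modified Krebs' buffer at 37 °C gassed with 95% O2/5% CO2. Resting tension was 2 g, with 60 min stabilization. Responses were expressed relative to carbachol (30 μM). Test compound was preincubated 30 min before cumulative LTE4 log-increment curves; paired controls received vehicle. EC50 was obtained by linear regression and KB = [antagonist]/(dose ratio − 1).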

[2] = target: T1, Cysteinyl leukotriene receptor 1 (Cavia porcellus); assay: Negative logarithm of molar dissociation constant on guinea pig trachea at LTD4 receptor, when LTE4 is used as agonist; type: functional; procedure, shortened: as §1
[3] = Partition coefficient (logP); type: physicochemical; details: octanol/water
[4] = Antagonist activity was determined; type: functional; procedure, shortened: as §1

Row | Structure (SMILES) | pKB [1] | also measured
1 | COc1cc(C(=O)NS(=O)(=O)c2ccccc2)ccc1CN1CCOc2ccc(NC(=O)OC3CCCC3)cc21 | 9.02 | –
2 | COc1cc(C(=O)NS(=O)(=O)c2ccccc2C)ccc1CN1CCOc2ccc(NC(=O)CC3CCCC3)cc21 | – | pKB [2]: 9.68
3 | COc1cc(C(=O)NS(=O)(=O)c2ccccc2)ccc1Cc1nn(C)c2ccc(NC(=O)OC3CCCC3)cc12 | – | pKB [2]: 10.3
4 | COc1cc(C(=O)NS(=O)(=O)c2ccccc2)ccc1Cc1csc2ccc(NC(=O)OC3CCCC3)cc12 | 9.31 | –
5 | c1ccc2[nH]cnc2c1 [BENZIMIDAZOLE] | – | logP [3]: 1.2
6 | COc1cc(C(=O)NS(=O)(=O)c2ccccc2)ccc1COc1cccc(NC(=O)OC2CCCC2)c1 | 7.14 | –
7 | COc1cc(C(=O)NS(=O)(=O)c2ccccc2C)ccc1Cc1csc2ccc(NC(=O)CC3CCCC3)cc12 | 9.25 | –
8 | COc1cc(C(=O)NS(=O)(=O)c2ccccc2)ccc1Cn1nnc2ccc(NC(=O)CC3CCCC3)cc21 | 9.86 | –
9 | COc1cc(C(=O)NS(=O)(=O)c2ccccc2)ccc1Cn1cnc2ccc(NC(=O)OC3CCCC3)cc21 | 9.2 | –
10 | COc1cc(C(=O)NS(=O)(=O)c2ccccc2)ccc1Cn1cnc2ccc(NC(=O)CC3CCCC3)cc21 | 9.22 | –
11 | COc1cc(C(=O)NS(=O)(=O)c2ccccc2Cl)ccc1Cc1csc2ccc(NC(=O)CC3CCCC3)cc12 | 9.6 | –
12 | c1ccc2[nH]nnc2c1 [BENZOTRIAZOLE] | – | logP [3]: 1.34
13 | Cn1ccc2ccccc21 | – | logP [3]: 2.72
14 | COc1cc(C(=O)NS(=O)(=O)c2ccccc2)ccc1CN1CCc2ccc(NC(=O)CC3CCCC3)cc21 | 9.11 | –
15 | COc1cc(C(=O)NS(=O)(=O)c2ccccc2)ccc1Cn1ncc2ccc(NC(=O)OC3CCCC3)cc21 [ICI-198615] | – | pA2 [4]: 10.1
16 | CNc1ccc(NC(=O)OC2CCCC2)cc1C(=O)Cc1ccc(C(=O)NS(=O)(=O)c2ccccc2C)cc1OC | 9.07 | –
17 | c1ccc2sccc2c1 [BENZOTHIOPHENE] | – | logP [3]: 3.09
18 | c1ccc2[nH]ncc2c1 [INDAZOLE] | – | logP [3]: 1.82
19 | COc1cc(C(=O)NS(=O)(=O)c2ccccc2)ccc1CN1CCOc2ccc(NC(=O)CC3CCCC3)cc21 | 9.1 | –
